Laboratory results published in ChEMBL document CHEMBL1153263, “3-Acrylamide-4-aryloxyindoles: synthesis, biological evaluation and metabolic stability of potent and selective EP3 receptor antagonists” (Bioorg Med Chem Lett, 2009).

Key:
[1] = Metabolic stability in monkey liver microsome assessed as compound remaining at 5 uM after 30 mins; format: ADME, Macaca mulatta; details: rhesus monkey, liver microsomes; read-out: Stability
Procedure, shortened: (§1)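 Liver microsomes at 0.8 mg/mL protein incubated with compound at 5 µM. Percent parent remaining after 30 min measured by LC–MS/MS.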

[2] = target: T1, Prostaglandin E2 receptor EP3 subtype (Homo sapiens, UniProt P43115); test: Displacement of [3H]PGE2 from human EP3 receptor at 20 uM in presence of 10% human serum
T1 sequence (P43115 whole entry): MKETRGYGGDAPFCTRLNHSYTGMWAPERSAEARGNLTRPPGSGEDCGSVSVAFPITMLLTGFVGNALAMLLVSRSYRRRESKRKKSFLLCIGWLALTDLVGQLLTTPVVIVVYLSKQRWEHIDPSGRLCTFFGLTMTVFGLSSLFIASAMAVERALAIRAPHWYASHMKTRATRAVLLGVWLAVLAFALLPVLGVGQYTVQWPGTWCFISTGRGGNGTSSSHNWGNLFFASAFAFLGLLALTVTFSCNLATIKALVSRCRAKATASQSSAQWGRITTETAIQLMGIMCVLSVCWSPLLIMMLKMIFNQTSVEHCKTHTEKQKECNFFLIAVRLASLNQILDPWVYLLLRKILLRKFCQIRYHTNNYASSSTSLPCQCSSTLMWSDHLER

[3] = Metabolic stability in rat liver microsome assessed as compound remaining at 5 uM after 30 mins; format: ADME; details: liver microsomes, read-out: Stability; procedure, shortened: as §1
[4] = target: T2, Prostaglandin E2 receptor EP3 subtype (Homo sapiens) (UniProt P43115); test: Ratio IC50 for human EP3 receptor in presence of human serum to IC50 for human EP3 in absence of human serum
T2 sequence (whole entry): T1 sequence (P43115 whole entry)

[5] = Antiplatelet activity against rat platelet assessed as platelet aggregation; format: functional, cell-based
[6] = Metabolic stability in dog liver microsome assessed as compound remaining at 5 uM after 30 mins; format: ADME, Canis lupus familiaris; details: liver microsomes, read-out: Stability; procedure, shortened: as §1
Mus musculus = test: Plasma concentration in NMRI mouse at 2 mg/kg, iv; format: ADME, organism-based; parameters: dose 2 mg/kg, route intravenous; details: in vivo
Procedure, shortened: (§2)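 Mouse iv exposure screen. Plasma and brain concentrations sampled 15 min after dosing.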

[7] = target: T1, Prostaglandin E2 receptor EP3 subtype; test: Displacement of [3H]PGE2 from human EP3 receptor at 20 uM in presence of normal buffer
[8] = target: T3, Prostaglandin E2 receptor EP1 subtype (Homo sapiens, UniProt P34995); test: Displacement of radioligand from EP1 receptor
T3 sequence (P34995 whole entry): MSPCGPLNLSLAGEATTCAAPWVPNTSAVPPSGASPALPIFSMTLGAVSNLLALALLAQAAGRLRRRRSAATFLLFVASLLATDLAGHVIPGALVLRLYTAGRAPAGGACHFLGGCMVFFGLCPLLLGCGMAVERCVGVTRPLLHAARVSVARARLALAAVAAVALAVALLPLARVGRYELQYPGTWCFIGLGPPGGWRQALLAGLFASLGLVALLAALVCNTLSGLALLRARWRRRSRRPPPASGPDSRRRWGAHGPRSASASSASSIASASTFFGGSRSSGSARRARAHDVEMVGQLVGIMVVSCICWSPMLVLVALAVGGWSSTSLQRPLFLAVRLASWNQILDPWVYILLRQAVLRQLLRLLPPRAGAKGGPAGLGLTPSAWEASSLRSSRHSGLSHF

Brain = test: Brain concentration in NMRI mouse at 2 mg/kg, iv; format: ADME, organism-based; parameters: dose 2 mg/kg, route intravenous; details: in vivo; procedure, shortened: as §2
[9] = Metabolic stability in human liver microsome assessed as compound remaining at 5 uM after 30 mins; format: ADME; details: liver microsomes, read-out: Stability; procedure, shortened: as §1
[10] = target: Prostaglandin E2 receptor EP4 subtype (Homo sapiens, UniProt P35408); test: Displacement of radioligand from EP4 receptor
[11] = target: Prostaglandin E2 receptor EP2 subtype (Homo sapiens, UniProt P43116); test: Displacement of radioligand from EP2 receptor
[12] = target: Prostaglandin F2-alpha receptor (Homo sapiens, UniProt P43088); test: Displacement of radioligand from FP receptor
[13] = Metabolic stability in mouse liver microsome assessed as compound remaining at 5 uM after 30 mins; format: ADME; details: liver microsomes, read-out: Stability; procedure, shortened: as §1
Prostacyclin receptor = Prostacyclin receptor (Homo sapiens, UniProt P43119); test: Displacement of radioligand from IP receptor
[14] = Antiplatelet activity against human platelet assessed as platelet aggregation; format: functional, cell-based
[15] = target: T1, Prostaglandin E2 receptor EP3 subtype; test: Antagonist activity at human EP3-2 receptor expressed in CHOK1 cells; format: functional, cell-based, CHO-K1
Procedure, shortened: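 Stably transfected CHO-K1 cells expressing hEP3II, plated at 10⁵ cells/well and cultured overnight at 37 °C, 5% CO2. Washed with PBS, pre-incubated 30 min at 37 °C in serum-free medium with 1 mM IBMX. Stimulated with PGE2 (5×10⁻⁹ M) plus forskolin (5×10⁻⁶ M) ± compound (10⁻⁴–10⁻¹³ M) for 10 min at 37 °C. cAMP measured by EIA; EC50 from sigmoid non-linear regression.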

Sequence of Prostaglandin F2-alpha receptor (P43088 whole entry): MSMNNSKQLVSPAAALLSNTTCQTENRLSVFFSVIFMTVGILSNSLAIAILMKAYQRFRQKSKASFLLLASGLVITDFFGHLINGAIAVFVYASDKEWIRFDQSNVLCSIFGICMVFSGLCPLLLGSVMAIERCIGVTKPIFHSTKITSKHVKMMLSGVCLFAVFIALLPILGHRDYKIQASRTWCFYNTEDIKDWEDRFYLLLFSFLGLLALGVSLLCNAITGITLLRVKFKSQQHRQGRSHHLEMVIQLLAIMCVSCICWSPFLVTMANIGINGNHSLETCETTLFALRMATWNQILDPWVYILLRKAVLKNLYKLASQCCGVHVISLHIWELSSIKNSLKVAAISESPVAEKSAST
Sequence of Prostaglandin E2 receptor EP4 subtype (P35408 whole entry): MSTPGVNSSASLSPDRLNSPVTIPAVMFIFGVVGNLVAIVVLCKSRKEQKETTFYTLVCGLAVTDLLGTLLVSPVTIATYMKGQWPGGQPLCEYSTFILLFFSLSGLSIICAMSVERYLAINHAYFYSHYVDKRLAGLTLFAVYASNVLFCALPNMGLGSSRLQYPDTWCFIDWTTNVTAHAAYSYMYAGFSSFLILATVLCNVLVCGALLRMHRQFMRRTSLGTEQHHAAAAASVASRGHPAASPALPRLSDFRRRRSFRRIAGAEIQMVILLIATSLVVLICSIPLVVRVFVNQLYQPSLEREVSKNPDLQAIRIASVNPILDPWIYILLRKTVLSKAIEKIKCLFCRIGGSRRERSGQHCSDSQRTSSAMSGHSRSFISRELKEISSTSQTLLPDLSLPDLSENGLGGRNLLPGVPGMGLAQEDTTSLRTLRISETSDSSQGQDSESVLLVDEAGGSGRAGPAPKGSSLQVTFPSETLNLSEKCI
Sequence of Prostaglandin E2 receptor EP2 subtype (P43116 whole entry): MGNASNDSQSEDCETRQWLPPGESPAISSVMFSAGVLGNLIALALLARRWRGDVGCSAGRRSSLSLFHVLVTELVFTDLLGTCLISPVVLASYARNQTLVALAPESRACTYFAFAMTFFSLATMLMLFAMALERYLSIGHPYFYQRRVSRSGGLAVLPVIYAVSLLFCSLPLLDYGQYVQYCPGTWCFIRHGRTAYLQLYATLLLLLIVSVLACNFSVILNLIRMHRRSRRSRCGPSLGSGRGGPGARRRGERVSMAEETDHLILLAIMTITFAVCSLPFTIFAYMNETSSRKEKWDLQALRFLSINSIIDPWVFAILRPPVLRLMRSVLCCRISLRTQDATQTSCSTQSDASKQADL
Sequence of Prostacyclin receptor (P43119 whole entry): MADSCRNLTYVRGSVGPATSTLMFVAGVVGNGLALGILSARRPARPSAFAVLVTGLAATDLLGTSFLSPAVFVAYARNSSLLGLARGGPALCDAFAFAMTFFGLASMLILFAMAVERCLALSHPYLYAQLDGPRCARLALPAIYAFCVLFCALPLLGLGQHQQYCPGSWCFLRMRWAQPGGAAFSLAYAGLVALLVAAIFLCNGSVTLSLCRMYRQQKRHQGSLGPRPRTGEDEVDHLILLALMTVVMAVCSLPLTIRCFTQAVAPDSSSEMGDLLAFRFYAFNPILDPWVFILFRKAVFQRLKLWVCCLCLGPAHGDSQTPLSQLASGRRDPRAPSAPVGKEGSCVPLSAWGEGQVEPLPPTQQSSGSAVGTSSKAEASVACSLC

SMILES: Cn1cc(/C=C/C(=O)NS(=O)(=O)c2ccc(F)c(F)c2)c2c(Oc3ccc4ccccc4c3)cccc21
- remaining at 0.5 h, 5 µM [1]: 59%
- IC50 [2]: 0.0159 µM
- remaining at 0.5 h, 5 µM [3]: 24.6%
- Ratio IC50 [4]: 2.1
- EC50 [5]: 0.0128 µM
- remaining at 0.5 h, 5 µM [6]: 69.7%
- Cp (Mus musculus): 3420 ng/mL
- IC50 [7]: 0.0074 µM
- IC50 [8]: 1.42 µM
- Drug uptake (Brain): 55.7 ng/mL
- remaining at 0.5 h, 5 µM [9]: 63.6%
- IC50 [10]: 12.5 µM
- IC50 [11]: 12.5 µM
- IC50 [12]: 3.59 µM
- remaining at 0.5 h, 5 µM [13]: 62%
- IC50 (Prostacyclin receptor): 1.88 µM

SMILES: Cn1cc(/C=C/C(=O)NS(=O)(=O)c2cc(F)c(F)cc2F)c2c(Oc3ccc4ccccc4c3)cccc21
- IC50 [2]: 0.028 µM
- remaining at 0.5 h, 5 µM [3]: 32%
- Ratio IC50 [4]: 3.1
- EC50 [5]: 0.0116 µM
- remaining at 0.5 h, 5 µM [6]: 90.4%
- Cp (Mus musculus): 1518 ng/mL
- IC50 [7]: 0.0092 µM
- EC50 [14]: 0.0081 µM
- Drug uptake (Brain): 29.1 ng/mL
- remaining at 0.5 h, 5 µM [9]: 91.2%

SMILES: Cn1cc(/C=C/C(=O)NS(=O)(=O)c2ccc(F)c(F)c2)c2c(Oc3ccc(Cl)cc3Cl)cccc21
- remaining at 0.5 h, 5 µM [1]: 53.8%
- IC50 [2]: 0.0237 µM
- remaining at 0.5 h, 5 µM [3]: 30.6%
- Ratio IC50 [4]: 2
- remaining at 0.5 h, 5 µM [6]: 104%
- IC50 [7]: 0.0118 µM
- IC50 [8]: 3.86 µM
- remaining at 0.5 h, 5 µM [9]: 74.7%
- IC50 [10]: 14.6 µM
- IC50 [11]: 9.6 µM
- IC50 [12]: 1.97 µM
- remaining at 0.5 h, 5 µM [13]: 69%
- EC50 [15]: 0.0261 µM

SMILES: Cn1cc(/C=C/C(=O)NS(=O)(=O)c2ccc(F)c(F)c2)c2c(Oc3ccc(Cl)cc3F)cccc21
- IC50 [2]: 0.124 µM
- remaining at 0.5 h, 5 µM [3]: 40%
- Ratio IC50 [4]: 17.2
- IC50 [7]: 0.0072 µM
- IC50 [8]: > 10 µM
- remaining at 0.5 h, 5 µM [9]: 113%
- IC50 [10]: > 10 µM
- IC50 [11]: > 10 µM
- IC50 [12]: 3.19 µM
- IC50 (Prostacyclin receptor): > 10 µM
